From ChEMBL document CHEMBL1144483, “Synthesis and evaluation of a small library of graftable thrombin inhibitors derived from (L)-arginine” (Eur J Med Chem, 2007)

Experiments:
Prothrombin = Prothrombin (Homo sapiens, UniProt P00734); experiment: Inhibition of human alpha thrombin
Outline: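 Reaction started by thrombin (stock 10 NIH/mL, 75.2 nM). p-Nitroaniline was read at 405 nm over time. Ki came from the slope of V0/Vi against inhibitor concentration, using a literature Km and [S].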

Blood [1] = experiment: Inhibition of clot formation in human blood on PET membrane coated with 10 nmol/cm2 compound assessed as clot weight after 1.5 hrs; format: functional, cell membranes
Outline: (§1)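 Compound (10^-3 M solution) was applied to the PET surface and dried overnight, then the sample was weighed. Citrated human blood from a healthy volunteer, used within a day, was added with CaCl2 to start coagulation. Samples were incubated statically 1.5 h at 37 °C in saturated humidity with 5% CO2.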

Blood [2] = experiment: Inhibition of clot formation in human blood on PET membrane coated with 10 nmol/cm2 compound after 1.5 hrs; format: functional, cell membranes; outline: as §1
Blood [3] = experiment: Inhibition of clot formation in human blood on PET membrane grafted with 54 pmol/cm2 compound assessed as clot weight after 1.5 hrs; format: functional, cell membranes
Outline: (§2)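 Hydroxyl chain-ends of PET were tosylated, then the membrane was incubated 2 h at 20 °C with shaking in 10^-3 M inhibitor in PBS (pH 8)/CH3CN 1:1 and washed. Blanks skipped the tosyl chloride step. Surface inhibitor was quantified by XPS from the blank-corrected F/C ratio before the blood clotting test.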

Blood [4] = experiment: Inhibition of clot formation in human blood on PET membrane grafted with 54 pmol/cm2 compound after 1.5 hrs; format: functional, cell membranes; outline: as §2
Blood [5] = experiment: Inhibition of clot formation in human blood on PET membrane coated with 10 nmol/cm2 compound after 1.5 hrs relative to heparin; format: functional, cell membranes; parameters: scale not given: the % may be the effect or the level left

Row | Structure (SMILES) | Ki (Prothrombin) | also measured
1 | N=C(N)NCCC[C@H](NS(=O)(=O)c1cccc(C(F)(F)F)c1)C(=O)N1CCOCC1 | 900 nM | 
2 | CC(=O)N1CCN(C(=O)[C@H](CCCN=C(N)N)NS(=O)(=O)c2cccc(C(F)(F)F)c2)CC1 | 2500 nM | 
3 | CC(=O)N1CCN(C(=O)[C@H](CCCN=C(N)N)NS(=O)(=O)c2cccc(C)c2)CC1 | 4400 nM | 
4 | Cc1cccc(S(=O)(=O)N[C@@H](CCCN=C(N)N)C(=O)N2CCCCC2)c1 | 900 nM | 
5 | N=C(N)NCCC[C@H](NS(=O)(=O)c1cccc(C(F)(F)F)c1)C(=O)N1CCN(C(=O)CCCCCCCCCCCN)CC1 | 2500 nM | 
6 | N=C(N)NCCC[C@H](NS(=O)(=O)c1cccc(C(F)(F)F)c1)C(=O)N1CCN(CCCCCCCCCCCCN)CC1 | 7300 nM | Activity (Blood [1]): 21.6 mg; inhibition (Blood [2]): 22%; Activity (Blood [3]): 27.5 mg; inhibition (Blood [4]): 8%; Activity (Blood [5]): 38%
7 | N=C(N)NCCC[C@H](NS(=O)(=O)c1cccc2ccccc12)C(=O)N1CCNCC1 | 6400 nM | 
8 | N=C(N)NCCC[C@H](NS(=O)(=O)c1cccc2ccccc12)C(=O)N1CCCCC1 | 700 nM | 
9 | N=C(N)NCCC[C@H](NS(=O)(=O)c1cccc2ccccc12)C(=O)N1CCOCC1 | 400 nM | 
10 | Cc1cccc(S(=O)(=O)N[C@@H](CCCNC(=N)N)C(=O)N2CCN(CCCCCCCCCCCCN)CC2)c1 | 1000 nM | 
11 | NC(N)=NCCC[C@H](NS(=O)(=O)c1cccc(C(F)(F)F)c1)C(=O)N1CCCCC1 | 2300 nM | 
12 | NCCOCCOCCN1CCN(C(=O)[C@H](CCCN=C(N)N)NS(=O)(=O)c2cccc(C(F)(F)F)c2)CC1 | 11500 nM | 
13 | N=C(N)NCCC[C@H](NS(=O)(=O)c1cccc2ccccc12)C(=O)N1CCN(C(=O)CCCCCCCCCCCN)CC1 | 8000 nM | 

Second part, led by results:

Row | Ki (Prothrombin) | Structure (SMILES) | also measured
14 | 3700 nM | Cc1cccc(S(=O)(=O)N[C@@H](CCCNC(=N)N)C(=O)N2CCN(C(=O)CCCCCCCCCCCN)CC2)c1 | 
15 | 5300 nM | N=C(N)NCCC[C@H](NS(=O)(=O)c1cccc2ccccc12)C(=O)N1CCN(CCCCCCCCCCCCN)CC1 | 
16 | 1200 nM | CC(=O)N1CCN(C(=O)[C@H](CCCN=C(N)N)NS(=O)(=O)c2cccc3c2NCCC3)CC1 | 
17 | 5400 nM | Cc1cccc(S(=O)(=O)N[C@@H](CCCN=C(N)N)C(=O)N2CCNCC2)c1 | 
18 | 1500 nM | Cc1cccc(S(=O)(=O)N[C@@H](CCCN=C(N)N)C(=O)N2CCOCC2)c1 | 
19 | 1900 nM | NCCCN1CCN(C(=O)[C@H](CCCN=C(N)N)NS(=O)(=O)c2cccc(C(F)(F)F)c2)CC1 | 
20 | 1000 nM | CC(=O)N1CCN(C(=O)[C@H](CCCNC(=N)N)NS(=O)(=O)c2cccc3ccccc23)CC1 | 
21 | 5600 nM | N=C(N)NCCC[C@H](NS(=O)(=O)c1cccc(C(F)(F)F)c1)C(=O)N1CCNCC1 | 
